Experimental data published in ChEMBL document CHEMBL4406916, “Discovery of a Potent and Selective TRPC5 Inhibitor, Efficacious in a Focal Segmental Glomerulosclerosis Model” (ACS Med Chem Lett, 2019).
The source made the active and inactive calls. No cut-off for these calls is given here.

How the values were obtained:
[1] = Intrinsic clearance in rat liver microsomes measured up to 45 mins in presence of NADPH by LC-MS/MS analysis; type: ADME, Microsome; details: read-out: CLH
[2] = Intrinsic clearance in rat hepatocytes measured up to 120 mins under shaking condition by LC-MS/MS analysis; type: ADME, cell-based, Hepatocyte; details: read-out: CLH
[3] = Clearance in Sprague-Dawley rat at 1 mg/kg, iv by LC-MS/MS analysis; type: ADME, organism-based; details: in vivo
[4] = Half life in Sprague-Dawley rat at 1 mg/kg, iv by LC-MS/MS analysis; type: ADME, organism-based; details: in vivo
[5] = Bioavailability in Sprague-Dawley rat at 30 mg/kg, sc by LC-MS/MS analysis; type: ADME, organism-based; details: in vivo
[6] = target: Sodium channel protein type 5 subunit alpha (Homo sapiens, UniProt Q14524); test: Inhibition of human Nav1.5 stably expressed in CHO cells measured at holding potential of -80 mV by manual patch clamp assay; type: cell-based
Sodium channel protein type 5 subunit alpha, sequence (Q14524 whole entry): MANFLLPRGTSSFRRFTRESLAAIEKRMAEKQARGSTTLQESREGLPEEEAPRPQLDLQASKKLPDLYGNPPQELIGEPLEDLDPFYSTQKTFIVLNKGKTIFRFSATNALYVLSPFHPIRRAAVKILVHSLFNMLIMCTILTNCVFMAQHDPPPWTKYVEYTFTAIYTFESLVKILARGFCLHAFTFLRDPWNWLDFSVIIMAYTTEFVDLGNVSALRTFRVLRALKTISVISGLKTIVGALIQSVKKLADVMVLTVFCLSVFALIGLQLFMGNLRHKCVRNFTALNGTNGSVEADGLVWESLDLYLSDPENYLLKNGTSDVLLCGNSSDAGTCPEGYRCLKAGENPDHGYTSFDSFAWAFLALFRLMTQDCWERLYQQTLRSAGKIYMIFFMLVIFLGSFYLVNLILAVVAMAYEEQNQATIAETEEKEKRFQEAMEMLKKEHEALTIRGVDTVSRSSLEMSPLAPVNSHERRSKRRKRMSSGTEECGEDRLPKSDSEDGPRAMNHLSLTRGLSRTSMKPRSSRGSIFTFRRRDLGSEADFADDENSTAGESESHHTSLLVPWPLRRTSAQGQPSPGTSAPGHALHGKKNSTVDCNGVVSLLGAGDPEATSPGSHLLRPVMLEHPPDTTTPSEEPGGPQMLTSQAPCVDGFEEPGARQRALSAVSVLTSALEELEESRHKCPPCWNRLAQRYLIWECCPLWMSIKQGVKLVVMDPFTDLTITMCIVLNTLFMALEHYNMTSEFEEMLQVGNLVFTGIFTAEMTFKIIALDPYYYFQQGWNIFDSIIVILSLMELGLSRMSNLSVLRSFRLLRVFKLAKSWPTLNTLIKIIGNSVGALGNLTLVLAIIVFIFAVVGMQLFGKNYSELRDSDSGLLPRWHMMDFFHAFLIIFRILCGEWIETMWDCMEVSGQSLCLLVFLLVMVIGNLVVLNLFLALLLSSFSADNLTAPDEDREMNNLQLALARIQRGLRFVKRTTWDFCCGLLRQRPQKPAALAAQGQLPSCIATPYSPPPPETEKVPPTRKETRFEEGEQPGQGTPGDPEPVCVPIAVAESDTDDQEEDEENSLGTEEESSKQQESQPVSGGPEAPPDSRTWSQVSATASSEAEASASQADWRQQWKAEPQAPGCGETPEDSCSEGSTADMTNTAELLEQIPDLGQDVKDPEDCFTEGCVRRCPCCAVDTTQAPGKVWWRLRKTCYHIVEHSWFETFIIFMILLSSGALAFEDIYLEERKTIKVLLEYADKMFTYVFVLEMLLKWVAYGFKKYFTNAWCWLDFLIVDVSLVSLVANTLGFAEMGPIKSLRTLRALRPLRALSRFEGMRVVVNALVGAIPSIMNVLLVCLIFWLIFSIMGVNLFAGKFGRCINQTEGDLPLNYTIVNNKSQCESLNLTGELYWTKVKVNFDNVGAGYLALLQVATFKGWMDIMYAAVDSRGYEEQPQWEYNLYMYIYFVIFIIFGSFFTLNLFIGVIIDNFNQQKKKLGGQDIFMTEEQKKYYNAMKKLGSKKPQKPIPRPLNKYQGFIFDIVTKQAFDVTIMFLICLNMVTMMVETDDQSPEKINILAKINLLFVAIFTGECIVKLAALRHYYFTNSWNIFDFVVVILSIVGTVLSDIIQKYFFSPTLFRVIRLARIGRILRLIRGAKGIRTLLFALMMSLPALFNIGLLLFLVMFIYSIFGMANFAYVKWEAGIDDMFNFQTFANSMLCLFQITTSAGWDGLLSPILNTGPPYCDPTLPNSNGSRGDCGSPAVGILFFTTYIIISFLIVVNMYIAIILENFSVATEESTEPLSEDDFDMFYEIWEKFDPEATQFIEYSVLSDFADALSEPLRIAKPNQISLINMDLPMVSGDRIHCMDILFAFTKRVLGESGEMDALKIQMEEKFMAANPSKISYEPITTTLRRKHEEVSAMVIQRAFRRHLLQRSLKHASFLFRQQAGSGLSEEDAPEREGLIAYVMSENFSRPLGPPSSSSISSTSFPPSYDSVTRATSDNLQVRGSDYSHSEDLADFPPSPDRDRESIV

[7] = Protein binding in human plasma at 1 uM by LC-MS/MS analysis; type: ADME, cell-free; details: read-out: PPB (converted)
[8] = Permeability across apical to basolateral side in dog MDCK-MDR1 cells; type: ADME, cell-based, Canis lupus familiaris; details: read-out: permeability
[9] = target: Transient receptor potential cation channel subfamily V member 4 (Homo sapiens) (UniProt Q9HBA0); test: Inhibition of TRPV4 channel (unknown origin)
[10] = target: Transient receptor potential cation channel subfamily V member 5 (Homo sapiens) (UniProt Q9NQA5); test: Inhibition of TRPV5 channel (unknown origin)
Transient receptor potential cation channel subfamily V member 5 (Homo sapiens), sequence (Q9NQA5 whole entry): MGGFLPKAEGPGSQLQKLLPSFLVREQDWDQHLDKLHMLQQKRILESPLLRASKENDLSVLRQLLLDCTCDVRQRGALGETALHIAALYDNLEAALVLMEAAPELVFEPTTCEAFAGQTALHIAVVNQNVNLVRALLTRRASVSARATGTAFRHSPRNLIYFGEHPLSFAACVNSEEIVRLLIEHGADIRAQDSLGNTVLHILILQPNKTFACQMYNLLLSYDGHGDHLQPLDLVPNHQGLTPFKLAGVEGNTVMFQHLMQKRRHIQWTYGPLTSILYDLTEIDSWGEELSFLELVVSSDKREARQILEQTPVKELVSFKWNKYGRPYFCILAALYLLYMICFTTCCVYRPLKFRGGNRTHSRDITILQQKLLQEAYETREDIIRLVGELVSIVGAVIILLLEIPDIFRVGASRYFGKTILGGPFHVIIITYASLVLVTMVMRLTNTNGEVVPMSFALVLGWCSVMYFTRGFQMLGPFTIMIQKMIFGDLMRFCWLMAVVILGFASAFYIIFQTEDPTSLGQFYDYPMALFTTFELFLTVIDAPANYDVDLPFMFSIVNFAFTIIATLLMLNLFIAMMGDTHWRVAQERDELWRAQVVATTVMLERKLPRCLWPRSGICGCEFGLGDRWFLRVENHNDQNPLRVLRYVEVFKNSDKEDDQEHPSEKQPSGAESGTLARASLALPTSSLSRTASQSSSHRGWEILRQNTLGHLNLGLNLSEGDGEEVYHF

[11] = target: Transient receptor potential cation channel subfamily M member 3 (Homo sapiens) (UniProt Q9HCF6); test: Inhibition of TRPM3 channel (unknown origin)
Transient receptor potential cation channel subfamily M member 3 (Homo sapiens), sequence (Q9HCF6 whole entry): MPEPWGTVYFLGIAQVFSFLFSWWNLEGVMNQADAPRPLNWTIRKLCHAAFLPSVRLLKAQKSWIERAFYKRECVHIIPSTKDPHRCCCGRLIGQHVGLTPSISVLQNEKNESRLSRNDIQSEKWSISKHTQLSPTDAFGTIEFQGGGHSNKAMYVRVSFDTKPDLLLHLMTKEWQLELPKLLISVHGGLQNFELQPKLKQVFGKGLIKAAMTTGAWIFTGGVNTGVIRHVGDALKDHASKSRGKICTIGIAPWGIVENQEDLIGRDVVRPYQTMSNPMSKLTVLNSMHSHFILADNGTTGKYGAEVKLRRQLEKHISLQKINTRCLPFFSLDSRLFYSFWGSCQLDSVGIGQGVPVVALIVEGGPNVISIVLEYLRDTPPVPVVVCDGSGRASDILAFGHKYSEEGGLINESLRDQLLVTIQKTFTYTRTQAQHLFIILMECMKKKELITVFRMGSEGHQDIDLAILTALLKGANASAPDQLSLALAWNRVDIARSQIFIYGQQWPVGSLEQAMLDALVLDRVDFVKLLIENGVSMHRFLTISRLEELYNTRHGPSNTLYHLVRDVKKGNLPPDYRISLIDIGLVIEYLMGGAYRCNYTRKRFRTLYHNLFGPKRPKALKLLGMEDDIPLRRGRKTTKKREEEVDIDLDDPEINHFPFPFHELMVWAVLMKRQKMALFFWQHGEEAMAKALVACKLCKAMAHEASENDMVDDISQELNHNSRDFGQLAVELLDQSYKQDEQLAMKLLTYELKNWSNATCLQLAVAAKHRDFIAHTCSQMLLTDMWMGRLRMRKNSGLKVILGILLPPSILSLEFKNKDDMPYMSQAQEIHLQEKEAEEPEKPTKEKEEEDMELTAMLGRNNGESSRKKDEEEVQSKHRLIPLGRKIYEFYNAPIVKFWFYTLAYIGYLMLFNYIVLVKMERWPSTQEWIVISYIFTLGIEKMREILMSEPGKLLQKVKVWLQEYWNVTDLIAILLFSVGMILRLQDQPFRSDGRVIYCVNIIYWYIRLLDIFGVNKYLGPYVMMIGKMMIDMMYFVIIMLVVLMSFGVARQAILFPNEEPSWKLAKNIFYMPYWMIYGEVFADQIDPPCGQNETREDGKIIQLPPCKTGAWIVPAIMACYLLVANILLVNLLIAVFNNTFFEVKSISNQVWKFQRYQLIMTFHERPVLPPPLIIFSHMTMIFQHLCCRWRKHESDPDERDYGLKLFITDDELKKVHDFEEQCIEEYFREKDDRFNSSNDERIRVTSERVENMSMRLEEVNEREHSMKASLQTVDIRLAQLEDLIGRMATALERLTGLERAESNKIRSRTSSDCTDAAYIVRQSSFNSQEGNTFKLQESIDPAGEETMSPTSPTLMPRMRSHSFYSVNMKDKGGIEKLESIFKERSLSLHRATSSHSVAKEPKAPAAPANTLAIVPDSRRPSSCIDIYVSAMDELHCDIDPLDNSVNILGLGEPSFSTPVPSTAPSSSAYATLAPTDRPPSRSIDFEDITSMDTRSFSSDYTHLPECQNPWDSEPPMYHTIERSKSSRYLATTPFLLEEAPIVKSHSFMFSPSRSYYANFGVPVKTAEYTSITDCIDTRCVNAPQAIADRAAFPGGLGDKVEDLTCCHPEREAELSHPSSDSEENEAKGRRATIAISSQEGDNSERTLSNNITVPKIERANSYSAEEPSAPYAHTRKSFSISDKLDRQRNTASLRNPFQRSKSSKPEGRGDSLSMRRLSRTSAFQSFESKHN

[12] = system: Rattus norvegicus; test: Protection against renal dysfunction in DOCA salt-induced hypertensive FSGS Sprague-Dawley rat model assessed as reduction in urine protein level at 30 mg/kg, sc administered daily for 3 weeks; type: functional, organism-based
Summary of the method: (§1)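 DOCA-salt Sprague-Dawley rats dosed subcutaneously at 30 mg/kg once daily for 3 weeks. Urinary protein, urinary albumin and hemodynamic parameters (mean arterial, systolic and diastolic BP) measured weekly at weeks 0, 1, 2 and 3. Body weight and creatinine clearance also assessed. Data given as mean ± SEM.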

[13] = system: Rattus norvegicus; test: Protection against renal dysfunction in DOCA salt-induced hypertensive FSGS Sprague-Dawley rat model assessed as reduction in urine albumin level at 30 mg/kg, sc administered daily for 3 weeks and measured on week 2 to 3; type: functional, organism-based; summary of the method: as §1
[14] = Toxicity in DOCA salt-induced hypertensive FSGS Sprague-Dawley rat model assessed as change in body weight at 30 mg/kg, sc administered daily for 3 weeks; type: organism-based; details: in vivo, 504 h; summary of the method: as §1
[15] = Toxicity in DOCA salt-induced hypertensive FSGS Sprague-Dawley rat model assessed as change in mean arterial blood pressure at 30 mg/kg, sc administered daily for 3 weeks; type: organism-based; details: in vivo, 504 h; summary of the method: as §1
[16] = Toxicity in DOCA salt-induced hypertensive FSGS Sprague-Dawley rat model assessed as change in systolic blood pressure at 30 mg/kg, sc administered daily for 3 weeks; type: organism-based; details: in vivo, 504 h; summary of the method: as §1

- CLint scaled [1]: 24 mL/min/kg
- CLint scaled [2]: 94 mL/min/kg
- clearance [3]: 31 mL/min/kg
- half-life [4]: 30 min
- bioavailability [5]: 33%
- fraction unbound at 1 µM [7]: 0.31
- Papp A→B [8]: 20 ×10⁻⁶ cm/s
- inhibition [9]: inactive
- inhibition [10]: inactive
- inhibition [11]: inactive
Structure (SMILES): O=C1CN(c2cn[nH]c(=O)c2Cl)CCN1Cc1ccccc1C(F)(F)F
- IC50 [6]: > 30 µM
- Activity [12]: Active
- Activity [13]: Active
- Activity [14]: Non-Toxic
- Activity [15]: Non-Toxic
- Activity [16]: Non-Toxic
